Data on two molecules can be found in ChEMBL document CHEMBL2157870 (J Med Chem, 2012).

The structures appear in SMILES notation. Converted amounts (≈) assume the structure as drawn.

Series [1] deals with Voltage-gated inwardly rectifying potassium channel KCNH2 (Homo sapiens, UniProt Q12809). The series can be described thus: Inhibition of human ERG by patch clamp assay.
Series [2] deals with Plasmodium berghei. The series can be described thus: Antimalarial activity against Plasmodium berghei NK-65 infected in ICR mouse assessed as parasitemia level at 200 mg/kg, po administered day 3, 4 and 5 post infection measured up to day 30 by Geimsa staining. It is filed as functional. The procedure, abridged: (§1)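 Female Swiss outbred ICR mice, 15–20 g, given 1 X 10^6 P. berghei NK-65 infected red cells from donor mice in plasma at day 0 (modified Thompson's test). Patent infection confirmed by tail blood smear on day 3. Oral single daily doses in 0.5% HEC on days 3, 4, 5. Vehicle controls. Survival recorded daily to day 30. Parasitemia from Giemsa thin films on days 3, 6, 13, 20, 27, counting ≥1000 cells.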

Series [3] deals with Plasmodium falciparum. The series can be described thus: Antimalarial activity against Plasmodium falciparum 3D7 after 72 hrs by MSF assay. The following applies: 3D7, 72 h. It is filed as functional, organism-based.
Series [4] relates to Plasmodium falciparum. Description: Antimalarial activity against Plasmodium falciparum K1 after 72 hrs by MSF assay. It is filed as functional, organism-based. The following applies: K1, 72 h.
A further series concerns hERG. Description: Therapeutic index, ratio of IC50 for human ERG to EC50 for Plasmodium falciparum K1. The following applies: read-out: Ratio IC50/EC50.
Series [5] in a line: Permeability of the compound at 10 uM at pH 7.4 by PAMPA. In kind it is ADME. The following applies: pH 7.4, 10 µM. The gist of the method:
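PAMPA: diluted compound in system solution buffer at pH 7.4 was placed in the donor well over a GIT-lipid-painted membrane, with acceptor solution buffer in the acceptor well. The sandwich was stirred for 30 min with the aqueous boundary layer set to 40 μm. Triplicate.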

Series [6] is described as follows: Solubility of the compound in PBS at 10 mM after 18 hrs by UV spectroscopic analysis. It is filed as physicochemical.
A short description of series [7]: Intrinsic clearance in […] mouse liver microsomes at 2 mM. It is filed as ADME, Microsome. The following applies: read-out: CLH.
Series [8] has as its system Mus musculus. Description: Cmax in CD1 mouse at 20 mg/kg, po. In kind it is ADME, organism-based. The following applies: in vivo. Also on record: dose 20 mg/kg, route oral. The procedure, abridged: (§2)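 Female CD-1 mice, 8 weeks old, were given a single oral gavage dose as a suspension in 0.5% methylcellulose in sterile water. Blood was taken from three mice per time point (5 min–24 hr) into K3EDTA and processed to plasma. After acetonitrile protein precipitation, samples were analysed by LC-MS/MS with a warfarin internal standard. Noncompartmental analysis used linear-up/log-down trapezoidal AUC and at least three non-zero concentrations after Tmax.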

The subject of series [9] is Mus musculus. Description: Cmax in CD1 mouse at 200 mg/kg, po. In kind it is ADME, organism-based. Also on record: dose 200 mg/kg, route oral. The following applies: in vivo. The procedure, abridged: as §2
Series [10] relates to Mus musculus. The series can be described thus: Cmax in CD1 mouse at 500 mg/kg, po. It is filed as ADME, organism-based. Set-up: dose 500 mg/kg, route oral. The following applies: in vivo. The gist of the method:
as §2

In series [11] the test system is Mus musculus. Description: Tmax in CD1 mouse at 20 mg/kg, po. It is filed as ADME, organism-based. Set-up: dose 20 mg/kg, route oral. The following applies: in vivo. The procedure, abridged: as §2
Series [12] deals with Mus musculus. Description: Tmax in CD1 mouse at 200 mg/kg, po. In kind it is ADME, organism-based. The following applies: in vivo. Also on record: dose 200 mg/kg, route oral. The procedure, abridged:
as §2

In series [13] the test system is Mus musculus. Description: Tmax in CD1 mouse at 500 mg/kg, po. The following applies: in vivo. Set-up: dose 500 mg/kg, route oral. In kind it is ADME, organism-based. The procedure, abridged: as §2
The subject of series [14] is Mus musculus. Description: AUC (0 to infinity) in CD1 mouse at 20 mg/kg, po. In kind it is ADME, organism-based, Plasma. Also on record: time infinity, dose 20 mg/kg, route oral. The following applies: in vivo. The procedure, abridged:
as §2

Series [15] has as its system Mus musculus. Description: AUC (0 to infinity) in CD1 mouse at 200 mg/kg, po. In kind it is ADME, organism-based, Plasma. Also on record: time infinity, dose 200 mg/kg, route oral. The following applies: in vivo. The gist of the method:
as §2

For series [16], the system named is Mus musculus. Description: AUC (0 to infinity) in CD1 mouse at 500 mg/kg, po. In kind it is ADME, organism-based, Plasma. Set-up: time infinity, dose 500 mg/kg, route oral. The following applies: in vivo. The procedure, abridged:
as §2

The nature of series [17]: Apparent volume of distribution during terminal phase in CD1 mouse at 20 mg/kg, po. In kind it is ADME, organism-based. Also on record: dose 20 mg/kg, route oral. The following applies: CD1, mouse, in vivo, read-out: Vz/F. The gist of the method: as §2
The nature of series [18]: Apparent volume of distribution during terminal phase in CD1 mouse at 200 mg/kg, po. In kind it is ADME, organism-based. Set-up: dose 200 mg/kg, route oral. The following applies: in vivo, read-out: Vz/F. The gist of the method: as §2
The test system of series [19] is Mus musculus. The series can be described thus: Apparent volume of distribution during terminal phase in CD1 mouse at 500 mg/kg, po. In kind it is ADME, organism-based. Also on record: dose 500 mg/kg, route oral. The following applies: mouse, in vivo. The procedure, abridged:
as §2

For series [20], the system named is Plasmodium berghei. Description: Antimalarial activity against Plasmodium berghei NK-65 infected in ICR mouse assessed as parasitemia level at 100 mg/kg, po administered day 3, 4 and 5 post infection measured up to day 30 by Geimsa staining. It is filed as functional. The gist of the method: as §1
The subject of series [21] is Plasmodium berghei. Description: Antimalarial activity against Plasmodium berghei NK-65 infected in ICR mouse assessed as survival rate at 100 mg/kg, po administered day 3, 4 and 5 post infection. It is filed as functional. The gist of the method:
as §1

The subject of series [22] is Plasmodium berghei. Description: Antimalarial activity against Plasmodium berghei NK-65 infected in ICR mouse assessed as survival rate at 200 mg/kg, po administered day 3, 4 and 5 post infection. It is filed as functional. The gist of the method: as §1
In the next series the test system is HEK293. Description: Cytotoxicity against human HEK293 cells at 25 uM after 72 hrs by celltiter-glo assay. It is filed as cell-based. The following applies: hek293, 72 h.
Another series relates to HepG2. Description: Cytotoxicity against human HepG2 cells at 25 uM after 72 hrs by celltiter-glo assay. It is filed as cell-based. The following applies: hepg2, 72 h.
A further series relates to Raji. Description: Cytotoxicity against human Raji cells at 25 uM after 72 hrs by celltiter-glo assay. In kind it is cell-based.
The subject of the next series is BJ. The series can be described thus: Cytotoxicity against human BJ cells at 25 uM after 72 hrs by celltiter-glo assay. In kind it is cell-based.
The target of series [23] is T1, CYP2D6 (Homo sapiens, UniProt P10635). Description: Inhibition of CYP2D6 in human liver microsomes at 1 uM after 20 mins by LC-MS/MS analysis relative to control; values are per cent of control.
Series [24] concerns the target T1, CYP2D6. The series can be described thus: Inhibition of CYP2D6 in human liver microsomes at 10 uM after 20 mins by LC-MS/MS analysis relative to control; values are per cent of control.
In series [25] the test system is Plasmodium berghei. Description: Antimalarial activity against Plasmodium berghei NK-65 infected in ICR mouse assessed as survival rate at 50 mg/kg, po administered day 3, 4 and 5 post infection. In kind it is functional. The gist of the method: as §1

T1 sequence (P10635 whole entry): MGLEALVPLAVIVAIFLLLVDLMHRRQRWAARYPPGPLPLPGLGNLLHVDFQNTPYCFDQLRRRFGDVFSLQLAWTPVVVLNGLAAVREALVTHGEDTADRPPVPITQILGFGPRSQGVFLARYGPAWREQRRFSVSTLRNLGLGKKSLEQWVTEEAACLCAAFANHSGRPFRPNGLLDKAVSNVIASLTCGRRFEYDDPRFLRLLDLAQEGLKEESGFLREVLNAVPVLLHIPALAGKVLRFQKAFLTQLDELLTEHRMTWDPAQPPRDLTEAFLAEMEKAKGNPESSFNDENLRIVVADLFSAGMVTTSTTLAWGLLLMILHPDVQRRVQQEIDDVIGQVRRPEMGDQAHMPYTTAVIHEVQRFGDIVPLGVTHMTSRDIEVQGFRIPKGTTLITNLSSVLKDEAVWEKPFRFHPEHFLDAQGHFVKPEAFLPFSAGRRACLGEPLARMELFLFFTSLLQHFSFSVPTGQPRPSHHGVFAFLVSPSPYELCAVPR
Voltage-gated inwardly rectifying potassium channel KCNH2, sequence (Q12809 whole entry): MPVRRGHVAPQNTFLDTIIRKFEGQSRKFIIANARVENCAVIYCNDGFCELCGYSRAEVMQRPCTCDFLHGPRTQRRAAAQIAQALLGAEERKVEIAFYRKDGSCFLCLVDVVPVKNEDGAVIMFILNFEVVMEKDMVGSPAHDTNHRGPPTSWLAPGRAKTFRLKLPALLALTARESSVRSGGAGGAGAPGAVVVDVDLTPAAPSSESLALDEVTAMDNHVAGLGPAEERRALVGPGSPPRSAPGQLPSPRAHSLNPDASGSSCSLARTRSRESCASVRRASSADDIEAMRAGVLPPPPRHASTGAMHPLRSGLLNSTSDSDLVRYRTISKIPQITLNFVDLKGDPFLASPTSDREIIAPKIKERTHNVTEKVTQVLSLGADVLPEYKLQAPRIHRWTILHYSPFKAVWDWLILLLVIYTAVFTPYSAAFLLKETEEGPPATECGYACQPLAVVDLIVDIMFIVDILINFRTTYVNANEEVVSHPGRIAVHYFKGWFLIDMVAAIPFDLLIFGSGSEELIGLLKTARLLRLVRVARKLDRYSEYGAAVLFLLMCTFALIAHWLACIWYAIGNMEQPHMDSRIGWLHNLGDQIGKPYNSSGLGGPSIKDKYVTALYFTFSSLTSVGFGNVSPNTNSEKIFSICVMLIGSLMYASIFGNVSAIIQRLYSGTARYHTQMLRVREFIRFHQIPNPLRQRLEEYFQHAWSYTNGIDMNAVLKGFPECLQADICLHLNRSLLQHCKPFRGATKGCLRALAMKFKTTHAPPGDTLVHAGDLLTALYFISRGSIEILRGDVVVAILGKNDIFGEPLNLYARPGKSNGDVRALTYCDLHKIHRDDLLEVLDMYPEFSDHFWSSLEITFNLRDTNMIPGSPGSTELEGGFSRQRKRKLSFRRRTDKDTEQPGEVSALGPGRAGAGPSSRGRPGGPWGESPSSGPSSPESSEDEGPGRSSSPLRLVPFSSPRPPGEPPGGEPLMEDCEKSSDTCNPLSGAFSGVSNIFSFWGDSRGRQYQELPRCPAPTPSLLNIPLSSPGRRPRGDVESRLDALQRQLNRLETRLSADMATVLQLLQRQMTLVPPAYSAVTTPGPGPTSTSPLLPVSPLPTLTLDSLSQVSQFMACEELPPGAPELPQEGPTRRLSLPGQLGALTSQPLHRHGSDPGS

In series [1], `O=C(CCc1ccccc1)c1ccccc1OCC(O)CN1CCN(C(c2ccccc2)c2ccccc2)CC1` (stereo unspecified) registered an IC50 of 2600 nM. Further, the Activity in the series on Plasmodium berghei [2] is 55.3%; with Plasmodium berghei [20] it was 53.6%; in the series with HEK293 it was “Non-toxic”; with HepG2 it was “Non-toxic”; in the series on Raji, “Non-toxic”; with BJ it was “Non-toxic”. Further, the EC90 with Plasmodium falciparum [3] was determined as 90 nM; in the series on Plasmodium falciparum [4] it was 100 nM. In addition, the selectivity ratio in the series on hERG was determined as 26. The permeability in series [5] amounted to 2.3 ×10⁻⁶ cm/s. The same molecule had a solubility at 18 h, 10000 µM in series [6] of 0.1 µM (≈ 0.0535 µg/mL). The CLint scaled in [7] was determined as 70 mL/min/kg. Also, the Cmax in the series on Mus musculus [8] came to 73.7 nM; with Mus musculus [9], 667 nM; with Mus musculus [10], 598 nM. For the same molecule, the Tmax in the series with Mus musculus [11] turned out to be 1 h; with Mus musculus [12] it was 30 min; with Mus musculus [13], 1 h. The results for the AUC in the series with Mus musculus [14], in the series with Mus musculus [15] and in the series with Mus musculus [16] were 249 nM·h, 3.1 µM·h and 3.37 µM·h, respectively. Also, the Vd/F in series [17] was 318 L/kg; in series [18] it was 603 L/kg. In addition, in the series on Mus musculus [19], the Vz/F came to 2020 L/kg. Moreover, the MST with Plasmodium berghei [21] and in the series with Plasmodium berghei [22] was 7 days each time. On CYP2D6 [23], this molecule gave a % activity remaining at 20 min, 1 µM of 76%. This molecule also gave a % activity remaining at 20 min, 10 µM on CYP2D6 [24] of 59%.

For the molecule `CCN(CC)CCCC(C)Nc1ccnc2cc(Cl)ccc12` (stereo unspecified) [CHLOROQUINE], the results for the MST with Plasmodium berghei [21] and with Plasmodium berghei [25] were 22 days and 17 days, respectively.
